{"source": "ChEMBL document CHEMBL3526154", "about": "“Metabolism, pharmacokinetics, tissue distribution, and stability studies of the prodrug analog of an anti-hepatitis B virus dinucleoside phosphorothioate” (Drug Metab Dispos, 2012)", "settings_in_all_cases": "in vivo", "key": {"Rattus norvegicus [1]": {"tested_on": "Rattus norvegicus", "test": "AUC in female Sprague-Dawley rat at 10 mg/kg, po administered as single dose by liquid scintillation counting analysis; call rule not given here", "format": "ADME, organism-based, Plasma", "design": "dose 10 mg/kg, route oral", "summary_of_the_method": "(§1)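 Single dose of [³⁵S]-labelled prodrug to rats, i.v. tail-vein bolus in 25% PEG 400/75% saline or oral gavage in 0.05 M citric acid buffer pH 2.5, 5 ml/kg. Retro-orbital blood into EDTA at 1, 4 or 24 h; plasma by centrifugation. Radioactivity by liquid scintillation counting as µg-Eq/ml. Noncompartmental sparse-sampling analysis gives Cmax and AUC; nine rats per sex.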"}, "[2]": {"test": "Drug excretion in female Sprague-Dawley rat urine at 10 mg/kg, iv administered as bolus dose measured at 4 to 24 hrs post-dose by liquid scintillation counting analysis", "format": "ADME, organism-based", "design": "dose 10 mg/kg, route intravenous", "summary_of_the_method": "(§2)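 Single [³⁵S]-prodrug dose to rats, i.v. tail-vein bolus (PEG 400/saline vehicle) or oral gavage (citric acid buffer pH 2.5), 5 ml/kg. Urine and feces collected ~1, 4 and 24 h postdose. Radioactivity counted by liquid scintillation and expressed as % of administered dose. Mean and S.D. from nine rats per sex.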"}, "[3]": {"test": "Drug excretion in male Sprague-Dawley rat feces at 10 mg/kg, iv administered as bolus dose measured at 0 to 24 hrs post-dose by liquid scintillation counting analysis", "format": "ADME, organism-based", "design": "dose 10 mg/kg, route intravenous", "summary_of_the_method": "as §2"}, "[4]": {"test": "Drug excretion in male Sprague-Dawley rat feces at 10 mg/kg, po administered as single dose measured at 0 to 1 hr post-dose by liquid scintillation counting analysis", "format": "ADME, organism-based", "design": "dose 10 mg/kg, route oral", "summary_of_the_method": "as §2"}, "Lung [5]": {"tested_on": "Lung", "test": "Drug uptake in Sprague-Dawley rat lung at 10 mg/kg, po administered as single dose measured at 4 hrs post-dose by liquid scintillation counting analysis", "format": "ADME, organism-based", "design": "dose 10 mg/kg, route oral", "summary_of_the_method": "(§3)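 [35S]-labelled prodrug given once to rats, iv bolus via tail vein (25% PEG 400/75% saline) or oral gavage (0.05 M citric acid buffer, pH 2.5), 5 ml/kg. Rats euthanised at 1, 4 or 24 h. Liver, lung, kidney, heart, brain, spleen, tail and retro-orbital plasma were collected. Samples were homogenised and solubilised, and radioactivity was counted by liquid scintillation. Values are µg-equivalent/ml or g and % of dose.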"}, "[6]": {"test": "Drug excretion in male Sprague-Dawley rat urine at 10 mg/kg, po administered as single dose measured at 1 to 4 hrs post-dose by liquid scintillation counting analysis", "format": "ADME, organism-based", "design": "dose 10 mg/kg, route oral", "summary_of_the_method": "as §2"}, "Lung [7]": {"tested_on": "Lung", "test": "Drug uptake in Sprague-Dawley rat lung at 10 mg/kg, iv administered as bolus dose measured at 1 to 24 hrs post-dose by liquid scintillation counting analysis", "format": "ADME, organism-based", "design": "dose 10 mg/kg, route intravenous", "summary_of_the_method": "as §3"}, "Brain": {"tested_on": "Brain", "test": "Drug uptake in Sprague-Dawley rat brain at 10 mg/kg, iv administered as bolus dose measured at 1 to 24 hrs post-dose by liquid scintillation counting analysis", "format": "ADME, organism-based", "design": "dose 10 mg/kg, route intravenous", "summary_of_the_method": "(§4)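 Single i.v. tail-vein bolus or oral gavage of [³⁵S]-prodrug to rats, 5 ml/kg. Euthanised by i.p. pentobarbital overdose at 1, 4 or 24 h. Retro-orbital blood collected; liver, lung, kidney, heart, brain and spleen frozen. Tissues homogenised, solubilised and counted by liquid scintillation. Radioactivity given as µg-Eq/g and % of dose.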"}, "Spleen": {"tested_on": "Spleen", "test": "Drug uptake in Sprague-Dawley rat spleen at 10 mg/kg, iv administered as bolus dose measured at 1 to 24 hrs post-dose by liquid scintillation counting analysis", "format": "ADME, organism-based", "design": "dose 10 mg/kg, route intravenous", "summary_of_the_method": "as §3"}, "[8]": {"test": "Drug excretion in female Sprague-Dawley rat urine at 10 mg/kg, iv administered as bolus dose measured at 1 to 4 hrs post-dose by liquid scintillation counting analysis", "format": "ADME, organism-based", "design": "dose 10 mg/kg, route intravenous", "summary_of_the_method": "as §2"}, "Rattus norvegicus [9]": {"tested_on": "Rattus norvegicus", "test": "Cmax in male Sprague-Dawley rat at 10 mg/kg, po administered as single dose by liquid scintillation counting analysis", "format": "ADME, organism-based", "design": "dose 10 mg/kg, route oral", "summary_of_the_method": "as §1"}, "Rattus norvegicus [10]": {"tested_on": "Rattus norvegicus", "test": "AUC in male Sprague-Dawley rat at 10 mg/kg, po administered as single dose by liquid scintillation counting analysis", "format": "ADME, organism-based, Plasma", "design": "dose 10 mg/kg, route oral", "summary_of_the_method": "as §1"}, "[11]": {"test": "Drug excretion in female Sprague-Dawley rat urine at 10 mg/kg, iv administered as bolus dose measured at 0 to 1 hr post-dose by liquid scintillation counting analysis", "format": "ADME, organism-based", "design": "dose 10 mg/kg, route intravenous", "summary_of_the_method": "as §2"}, "Rattus norvegicus [12]": {"tested_on": "Rattus norvegicus", "test": "Drug recovery in male Sprague-Dawley rat at 10 mg/kg, iv administered as bolus dose measured after 24 hrs by liquid scintillation counting analysis", "format": "ADME, organism-based", "design": "dose 10 mg/kg, route intravenous", "summary_of_the_method": "(§5)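 Rats got a single i.v. bolus or oral gavage dose of [³⁵S]-prodrug at 5 ml/kg over a 24 h study. Radioactivity in blood, tissues, carcass, urine and feces measured by liquid scintillation counting. Total recovery given as % of administered dose at 24 h.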"}, "[13]": {"test": "Drug excretion in female Sprague-Dawley rat urine at 10 mg/kg, po administered as single dose measured at 4 to 24 hrs post-dose by liquid scintillation counting analysis", "format": "ADME, organism-based", "design": "dose 10 mg/kg, route oral", "summary_of_the_method": "as §2"}, "Heart": {"tested_on": "Heart", "test": "Drug uptake in Sprague-Dawley rat heart at 10 mg/kg, po administered as single dose measured at 1 to 24 hrs post-dose by liquid scintillation counting analysis", "format": "ADME, organism-based", "design": "dose 10 mg/kg, route oral", "summary_of_the_method": "as §4"}, "[14]": {"test": "Drug excretion in male Sprague-Dawley rat feces at 10 mg/kg, po administered as single dose measured at 4 to 24 hrs post-dose by liquid scintillation counting analysis", "format": "ADME, organism-based", "design": "dose 10 mg/kg, route oral", "summary_of_the_method": "as §2"}, "[15]": {"test": "Drug excretion in male Sprague-Dawley rat urine at 10 mg/kg, iv administered as bolus dose measured at 0 to 24 hrs post-dose by liquid scintillation counting analysis", "format": "ADME, organism-based", "design": "dose 10 mg/kg, route intravenous", "summary_of_the_method": "as §2"}, "[16]": {"test": "Drug excretion in female Sprague-Dawley rat feces at 10 mg/kg, po administered as single dose measured at 1 to 4 hrs post-dose by liquid scintillation counting analysis", "format": "ADME, organism-based", "design": "dose 10 mg/kg, route oral", "summary_of_the_method": "as §2"}, "Rattus norvegicus [17]": {"tested_on": "Rattus norvegicus", "test": "Drug recovery in female Sprague-Dawley rat at 10 mg/kg, po administered as single dose measured after 24 hrs by liquid scintillation counting analysis", "format": "ADME, organism-based", "design": "dose 10 mg/kg, route oral", "summary_of_the_method": "as §5"}, "Liver": {"tested_on": "Liver", "test": "Drug uptake in Sprague-Dawley rat liver at 10 mg/kg, iv administered as bolus dose measured at 1 to 24 hrs post-dose by liquid scintillation counting analysis", "format": "ADME, organism-based", "design": "dose 10 mg/kg, route intravenous", "summary_of_the_method": "as §3"}, "Rattus norvegicus [18]": {"tested_on": "Rattus norvegicus", "test": "Tmax in male Sprague-Dawley rat at 10 mg/kg, po administered as single dose by liquid scintillation counting analysis", "format": "ADME, organism-based", "design": "dose 10 mg/kg, route oral", "summary_of_the_method": "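Radioactivity in plasma from rats given a single [35S]-labelled dose, iv (tail vein, 25% PEG 400/75% saline) or oral gavage (0.05 M citric acid, pH 2.5), sampled at 1, 4 and 24 h, measured by liquid scintillation as µg-Eq/ml. Elimination t1/2 and Tmax were derived by noncompartmental analysis with sparse sampling, from nine male and nine female rats.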"}, "Rattus norvegicus [19]": {"tested_on": "Rattus norvegicus", "test": "Drug recovery in female Sprague-Dawley rat at 10 mg/kg, iv administered as bolus dose measured after 24 hrs by liquid scintillation counting analysis", "format": "ADME, organism-based", "design": "dose 10 mg/kg, route intravenous", "summary_of_the_method": "as §5"}, "[20]": {"test": "Drug excretion in female Sprague-Dawley rat feces at 10 mg/kg, po administered as single dose measured at 0 to 24 hrs post-dose by liquid scintillation counting analysis", "format": "ADME, organism-based", "design": "dose 10 mg/kg, route oral", "summary_of_the_method": "as §2"}, "Rattus norvegicus [21]": {"tested_on": "Rattus norvegicus", "test": "Cmax in female Sprague-Dawley rat at 10 mg/kg, po administered as single dose by liquid scintillation counting analysis", "format": "ADME, organism-based", "design": "dose 10 mg/kg, route oral", "summary_of_the_method": "as §1"}, "Kidney [22]": {"tested_on": "Kidney", "test": "Drug uptake in Sprague-Dawley rat kidney at 10 mg/kg, iv administered as bolus dose measured at 1 to 24 hrs post-dose by liquid scintillation counting analysis", "format": "ADME, organism-based", "design": "dose 10 mg/kg, route intravenous", "summary_of_the_method": "as §4"}, "Kidney [23]": {"tested_on": "Kidney", "test": "Drug uptake in Sprague-Dawley rat kidney at 10 mg/kg, po administered as single dose measured at 4 hrs post-dose by liquid scintillation counting analysis", "format": "ADME, organism-based", "design": "dose 10 mg/kg, route oral", "summary_of_the_method": "as §3"}, "[24]": {"test": "Drug excretion in female Sprague-Dawley rat feces at 10 mg/kg, po administered as single dose measured at 4 to 24 hrs post-dose by liquid scintillation counting analysis", "format": "ADME, organism-based", "design": "dose 10 mg/kg, route oral", "summary_of_the_method": "as §2"}, "[25]": {"test": "Drug excretion in female Sprague-Dawley rat feces at 10 mg/kg, iv administered as bolus dose measured at 0 to 24 hrs post-dose by liquid scintillation counting analysis", "format": "ADME, organism-based", "design": "dose 10 mg/kg, route intravenous", "summary_of_the_method": "as §2"}}}
{"smiles": "CO[C@@H]1[C@H](OP(=O)(OC[C@H]2O[C@@H](n3cnc4c(N)ncnc43)C[C@@H]2O)[35S]COC(=O)OC(C)C)[C@@H](CO)O[C@H]1n1ccc(=O)[nH]c1=O", "note": "(some centres undefined)", "values": [{"measurement": "AUC", "setting": "Rattus norvegicus [1]", "value": 27.37, "unit": "ugequiv.h/ml"}, {"measurement": "Drug excretion", "setting": "[2]", "value": 36.79, "unit": "%"}, {"measurement": "Drug excretion", "setting": "[3]", "value": 16.9, "unit": "%"}, {"measurement": "Drug excretion", "setting": "[4]", "value": 0.01, "unit": "%"}, {"measurement": "Drug uptake", "setting": "Lung [5]", "value": "Active"}, {"measurement": "Drug excretion", "setting": "[6]", "value": 0.86, "unit": "%"}, {"measurement": "Drug uptake", "setting": "Lung [7]", "value": "Active"}, {"measurement": "Drug uptake", "setting": "Brain", "value": "<= 0.5%"}, {"measurement": "Drug uptake", "setting": "Spleen", "value": "<= 0.5%"}, {"measurement": "Drug excretion", "setting": "[8]", "value": 6.34, "unit": "%"}, {"measurement": "Cmax", "setting": "Rattus norvegicus [9]", "value": 2.53, "unit": "ugequiv/ml"}, {"measurement": "AUC", "setting": "Rattus norvegicus [10]", "value": 26.86, "unit": "ugequiv.h/ml"}, {"measurement": "Drug excretion", "setting": "[11]", "value": 15.81, "unit": "%"}, {"measurement": "Drug recovery", "setting": "Rattus norvegicus [12]", "value": 83.7, "unit": "%"}, {"measurement": "Drug excretion", "setting": "[13]", "value": 34.78, "unit": "%"}, {"measurement": "Drug uptake", "setting": "Heart", "value": "<= 0.5%"}, {"measurement": "Drug excretion", "setting": "[14]", "value": 35.71, "unit": "%"}, {"measurement": "Drug excretion", "setting": "[15]", "value": 56.15, "unit": "%"}, {"measurement": "Drug excretion", "setting": "[16]", "value": 0.08, "unit": "%"}, {"measurement": "Drug recovery", "setting": "Rattus norvegicus [17]", "value": 80.4, "unit": "%"}, {"measurement": "Drug uptake", "setting": "Liver", "value": "Active"}, {"measurement": "Tmax", "setting": "Rattus norvegicus [18]", "value": 4, "unit": "h"}, {"measurement": "Drug recovery", "setting": "Rattus norvegicus [19]", "value": 84.9, "unit": "%"}, {"measurement": "Drug excretion", "setting": "[20]", "value": 2.72, "unit": "%"}, {"measurement": "Cmax", "setting": "Rattus norvegicus [21]", "value": 2.5, "unit": "ugequiv/ml"}, {"measurement": "Drug uptake", "setting": "Kidney [22]", "value": "Active"}, {"measurement": "Drug uptake", "setting": "Kidney [23]", "value": "Active"}, {"measurement": "Drug excretion", "setting": "[24]", "value": 2.68, "unit": "%"}, {"measurement": "Drug excretion", "setting": "[25]", "value": 9.44, "unit": "%"}]}
